From ChEMBL document CHEMBL3272300, “Mapping the dopamine receptor. 1. Features derived from modifications in ring E of the neuroleptic butaclamol” (J Med Chem, 1979) come the findings set out here.

Data set [1] relates to Rattus norvegicus. Put plainly: Induction of catalepsy in Sprague-Dawley rat at 5 mg/kg, ip measured after 1 to 24 hrs. More on the design: dose 5 mg/kg, route intraperitoneal. Type of data set: organism-based. Conditions: in vivo. The gist of the method: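 Rats (160–180 g), six per group, dosed ip at 5 mg/kg. Catalepsy scored at 1, 2, 4, 6 and 24 h by Wirth stages III and IV; highest mean cataleptic score given as percent of maximum attainable score.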

Data set [2] relates to Rattus norvegicus. The data set is described as follows: Behavioral effect in Sprague-Dawley rat assessed as inhibition of d-amphetamine-induced stereotyped behaviour at 20 mg/kg, ip administered 15 mins post challenge measured every 15 mins for 4 hrs post challenge. More on the design: dose 20 mg/kg. Type of data set: functional, organism-based. Summed up:
(§1)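 Rats (160–180 g), groups of four or more, given d-amphetamine 10 mg/kg ip, then graded ip doses of test agent or vehicle 15 min later; highest dose 20 mg/kg. Behaviour scored 0 (normal), 1 (excited), 2 (stereotyped) every 15 min for 4 h after amphetamine. MED = lowest dose antagonizing all amphetamine behavioural effects over the 4-h period.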

In data set [3] the test system is Rattus norvegicus. The data set is described as follows: Behavioral effect in ip dosed Sprague-Dawley rat assessed as reduction in conditioned avoidance response compound administered 30 mins prior testing. Type of data set: functional. Summed up: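 Morpurgo discrimination box: trained rats (250–400 g) must leave start chamber for lighted exit within 10 s or get shock. Two-trial control session before dosing; graded ip doses to groups of six or more; ten trials run 30 min post-injection. Avoidance failures expressed as percent of trials; ED50 = dose giving 50% failure.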

In another data set the test system is Mus musculus. Put plainly: Inhibition of isolation-induced fighting behaviour in ip dosed Swiss albino mouse measured after 30 mins to 3 hrs. Type of data set: functional. The gist of the method:
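Albino mice (14–16 g) isolated 4–5 weeks; pairs showing maximal fighting in a morning control session were dosed ip and retested at 30 min and 3 h in 5-min observations. All-or-none: effective if no fighting episode; ED50 = dose abolishing fighting in 50% of pairs, by Litchfield–Wilcoxon.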

Data set [4] relates to Rattus norvegicus. Put plainly: Behavioral effect in ip dosed Sprague-Dawley rat assessed as inhibition of d-amphetamine-induced stereotyped behaviour compound administered 15 mins post challenge measured every 15 mins for 4 hrs post challenge. Type of data set: functional. As to conditions: read-out: MED. Summed up:
as §1

The subject of data set [5] is Rattus norvegicus. Put plainly: Inhibition of epinephrine-induced mortality in ip dosed Sprague-Dawley rat compound administered 1 hr prior challenge measured over 24 hrs. Type of data set: functional. The gist of the method: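 Groups of six or more rats (220–225 g) given graded ip doses; 1 h later epinephrine bitartrate 0.25 mg/kg iv, a dose lethal to untreated rats. Deaths recorded over 24 h. Protective ED50 (dose protecting 50% of rats from lethality) calculated by Litchfield–Wilcoxon method.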

Activity calls are given as the source filed them. The rule behind the calls is not given here.

With `CC(C)(C)C1CCN2C[C@H]3c4ccccc4CCc4cccc(c43)[C@@H]2C1` (some centres not stated), the Activity with Rattus norvegicus [1] worked out at 93%. Besides, the outcome in the data set with Rattus norvegicus [2] was inactive. Besides, the ED50 amounted to 0.8 mg/kg in the data set on Rattus norvegicus [3], 2.1 mg/kg in the data set on Mus musculus and 19 mg/kg in the data set with Rattus norvegicus [5]. In the data set on Rattus norvegicus [4], the minimal effective dose came to 0.62 mg/kg.
With `c1ccc2c(c1)CCc1cccc3c1[C@H]2CN1CCCC[C@@H]31`, in the data set on Rattus norvegicus [2], the result was inactive.
Regarding `CC(C)(C)C1CCN2C[C@H]3c4ccccc4CCc4cccc(c43)[C@H]2C1` (relative stereo), the result with Rattus norvegicus [2] was inactive.
Still for that read-out and setting: under `CC(C)(C)[C@@]1(O)CC[C@@H]2c3cccc4c3[C@@H](CN2C1)c1ccccc1CC4` (relative stereo) stands “inactive”; under `CC(C)(C)[C@]1(O)CC[C@H]2c3cccc4c3[C@@H](CN2C1)c1ccccc1CC4` (relative stereo), “inactive”.
Still for that read-out and setting: with `O[C@H]1CCN2C[C@H]3c4ccccc4CCc4cccc(c43)[C@@H]2C1` (relative stereo) the entry was “inactive”; with `c1ccc2c(c1)CCc1cccc3c1[C@H]2CN1CCC2(C[C@@H]31)OCCO2` (relative stereo), “inactive”.
As for `CC(C)(C)[C@]1(O)CCN2C[C@H]3c4ccccc4CCc4cccc(c43)[C@@H]2C1` [BUTACLAMOL], in the data set with Rattus norvegicus [1], the Activity was determined as 60%. For the same compound, the ED50 in the data set on Rattus norvegicus [3] amounted to 0.64 mg/kg; with Mus musculus, 1.9 mg/kg; with Rattus norvegicus [5], 15 mg/kg. In the data set with Rattus norvegicus [4], the minimal effective dose worked out at 0.62 mg/kg.

As usually defined, the ED50 is the midpoint of the dose-response relation.
